Test results published in ChEMBL document CHEMBL1141358, “Antioxidant phenylpropanoid-substituted epicatechins from Trichilia catigua” (J Nat Prod, 2007).
pIC50: −log10 of the molar value. The source made the active and inactive calls. The calls are words filed in the database; no cut-off is given here.

Experiments:
[1] = DPPH radical scavenging activity; type: functional
In short: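 Samples dissolved in EtOH and diluted to 500, 100, 50 and 10 µg/mL (concentrations before mixing). Each 20 µL aliquot was mixed immediately with 180 µL DPPH, with an EtOH blank. After 20 min, A517 was read. Scavenging was taken as the fall in DPPH absorbance relative to a sample-free DPPH control. IC50 was interpolated from concentration-inhibition curves as the mean of triplicates.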

PC-12 [2] = assay: Neurotrophic effect in rat NGF-induced PC12 cells upto 100 uM; type: functional, cell-based
In short: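 PC12 cells were co-treated with NGF and test compounds at 1–100 µM, then checked for neurotrophic effects.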

PC-12 [3] = assay: Neurotrophic effect in rat PC12 cells; type: functional, cell-based
In short: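 PC12 cells without NGF were exposed to test compounds at 1–100 µM and examined for neurotrophic activity.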

Work on Oc1cc(O)c2c(c1)O[C@H](c1ccc(O)c(O)c1)[C@@H](O)C2 [CATECHIN] yielded a pIC50 [1] of 5.00.

In the case of COC(=O)C[C@@H]1c2cc(O)c(O)cc2Oc2cc(O)c3c(c21)O[C@H](c1ccc(O)c(O)c1)[C@H](O)C3 [CATIGUANIN A], the Activity (PC-12 [2]) was “inactive”, the pIC50 [1] was 5.15 and the Activity (PC-12 [3]) was “inactive”.

COC(=O)C[C@H]1c2cc(O)c(O)cc2Oc2cc(O)c3c(c21)O[C@H](c1ccc(O)c(O)c1)[C@H](O)C3 [CATIGUANIN B] gave a pIC50 [1] of 5.17.

With O=C1C[C@@H](c2ccc(O)c(O)c2)c2c(cc(O)c3c2O[C@H](c2ccc(O)c(O)c2)[C@H](O)C3)O1 [CINCHONAIN IA] the Activity (PC-12 [2]) was “inactive”, the pIC50 [1] was 5.03 and the Activity (PC-12 [3]) was “inactive”.

O=C1C[C@H](c2ccc(O)c(O)c2)c2c(cc(O)c3c2O[C@H](c2ccc(O)c(O)c2)[C@H](O)C3)O1 [CINCHONAIN IB] gave a pIC50 [1] of 5.29.

O=C1C[C@H](c2ccc(O)c(O)c2)c2c(O)cc3c(c2O1)C[C@@H](O)[C@@H](c1ccc(O)c(O)c1)O3 [CINCHONAIN IC] gave a pIC50 [1] of 5.60.

Compound O=C1C[C@@H](c2ccc(O)c(O)c2)c2c(O)cc3c(c2O1)C[C@@H](O)[C@@H](c1ccc(O)c(O)c1)O3 [CINCHONAIN ID] has a pIC50 [1] of 5.64.
